From ChEMBL document CHEMBL4229525, “Anti-angiogenic and anticancer effects of baicalein derivatives based on transgenic zebrafish model” (Bioorg Med Chem, 2018)
pIC50: −log10 of the molar value. The source made the active and inactive calls. No cut-off for these calls is given here.

Experiments:
[1] = tested on: A549; test: Induction of apoptosis in human A549 cells assessed as late apoptotic cells at 1 uM after 48 hrs by Annexin-V-FITC/propidium iodide staining based flow cytometry (reference value: 4.05%); format: functional
In short: (§1)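 A549 cells, 2×10⁵/well, were cultured for 24 h at 37 °C, 5% CO₂, then treated 48 h with 1, 4 or 8 μM compound. Staining used annexin V-FITC and PI, 30 min at 25 °C, followed by flow cytometry; Q3 was counted as early apoptotic and Q2 as late apoptotic.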

[2] = tested on: A549; test: Induction of apoptosis in human A549 cells assessed as live cells at 1 uM after 48 hrs by Annexin-V-FITC/propidium iodide staining based flow cytometry (reference value: 75.2%); format: functional; in short: as §1
[3] = species on record: Danio rerio; test: Toxicity in 24 to 72 hrs post fertilized zebra fish embryo harboring fli1:EGFP; format: organism-based; conditions: zebrafish, in vivo
In short: (§2)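 Dechorionated Tg(fli1:EGFP) embryos at 24 hpf, 20 per group, were kept in 1 mL embryo water with compound at 28.5 °C for a further 48 h. Compound was tested at 1, 5, 10, 25, 50, 75, 100, 150 and 200 μM. At 72 hpf, embryos anaesthetised with 0.016% tricaine had their ISVs imaged by fluorescence microscopy, with SU5416 as positive control. Definitions used: LOEC is anti-angiogenic effect in most larvae; LOTC is lowest toxic concentration; LC100 is total embryo lethality. TI = LOTC/LOEC; AI = LC100/LOEC.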

[4] = tested on: A549; test: Antiproliferative activity against human A549 cells after 48 hrs by MTT assay; format: functional, cell-based; conditions: A549, 48 h
In short: (§3)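 A549 or L929 fibroblasts seeded at 4×10⁴ cells/mL in DMEM with 10% FBS, 5% horse serum and penicillin/streptomycin, 37 °C, 5% CO₂. After 24 h, compound added for 48 h. MTT read at 570 nm; viability = OD treated/OD untreated ×100%; mean ± SD.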

[5] = tested on: A549; test: Induction of apoptosis in human A549 cells assessed as live cells at 8 uM after 48 hrs by Annexin-V-FITC/propidium iodide staining based flow cytometry (reference value: 75.2%); format: functional; in short: as §1
[6] = tested on: A549; test: Induction of apoptosis in human A549 cells assessed as late apoptotic cells at 8 uM after 48 hrs by Annexin-V-FITC/propidium iodide staining based flow cytometry (reference value: 4.05%); format: functional; in short: as §1
[7] = tested on: A549; test: Induction of apoptosis in human A549 cells assessed as early apoptotic cells at 4 uM after 48 hrs by Annexin-V-FITC/propidium iodide staining based flow cytometry (reference value: 15.2%); format: functional; in short: as §1
[8] = tested on: HUVEC; test: Antimigratory activity in HUVEC at 25 uM after 8 hrs by crystal violet staining based Boyden chamber assay relative to control; format: functional, Homo sapiens
In short: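 Boyden chamber with 8 μm pores, 8000 HUVECs/well, compound or vehicle in the top chamber, 8 h migration. Non-migrated cells removed by swab; migrated cells fixed in 100% methanol, stained with 0.05% crystal violet and counted manually in four random fields per well. Three replicate wells; % inhibition relative to control set at 100%; mean ± SEM, n=3.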

[9] = tested on: A549; test: Induction of apoptosis in human A549 cells assessed as necrotic cells at 1 uM after 48 hrs by Annexin-V-FITC/propidium iodide staining based flow cytometry (reference value: 5.45%); format: functional; in short: as §1
[10] = tested on: HUVEC; test: Cytotoxicity against HUVEC assessed as inhibition of cell proliferation after 48 hrs by CCK8 assay; format: cell-based, Homo sapiens
In short: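 HUVECs were seeded at 3000/well in EGM-2 and allowed 12 h to attach, then exposed 48 h to compound (5–50 μM) or 0.1% DMSO vehicle. Growth was read by CCK-8 absorbance at 450 nm, in triplicate, and IC50 was calculated from the concentration–response data.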

[11] = tested on: A549; test: Induction of apoptosis in human A549 cells assessed as early apoptotic cells at 8 uM after 48 hrs by Annexin-V-FITC/propidium iodide staining based flow cytometry (reference value: 15.2%); format: functional; in short: as §1
[12] = tested on: L929; test: Cytotoxicity against mouse L929 cells after 48 hrs by MTT assay; format: functional, cell-based; conditions: L929, 48 h; in short: as §3
[13] = tested on: A549; test: Induction of apoptosis in human A549 cells assessed as necrotic cells at 4 uM after 48 hrs by Annexin-V-FITC/propidium iodide staining based flow cytometry (reference value: 5.45%); format: functional; in short: as §1
[14] = tested on: A549; test: Induction of apoptosis in human A549 cells assessed as caspase-3 activation at 1 to 8 uM by Ac-DEVD-pNA substrate based assay; format: functional, cell-based
In short: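 A549 lysates were spun at 15,000 rpm for 15 min at 4 °C. Then 110 µg protein was mixed with reaction buffer and Ac-DEVD-pNA substrate (2 mM stock) and incubated 3 h at 37 °C. Caspase-3 activity was measured as released pNA at 405 nm.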

[15] = Antiangiogenic index, ratio of LC100 for 24 to 72 hrs post fertilized zebra fish embryo harboring fli1:EGFP to MEC for antiangiogenic activity in 24 to 72 hrs post fertilized zebra fish embryo harboring fli1:EGFP; format: toxicity, organism-based, Danio rerio; conditions: fli1:EGFP transgenic, zebrafish, in vivo; in short: as §2
[16] = tested on: A549; test: Induction of apoptosis in human A549 cells assessed as early apoptotic cells at 1 uM after 48 hrs by Annexin-V-FITC/propidium iodide staining based flow cytometry (reference value: 15.2%); format: functional; in short: as §1
[17] = tested on: A549; test: Induction of apoptosis in human A549 cells assessed as necrotic cells at 8 uM after 48 hrs by Annexin-V-FITC/propidium iodide staining based flow cytometry (reference value: 5.45%); format: functional; in short: as §1
[18] = species on record: Danio rerio; test: Antiangiogenic activity in 48 hrs post fertilized zebra fish embryo harboring fli1:EGFP assessed as changes in blood vessel formation at late stage embryos by fluorescence microscopic analysis; format: functional, organism-based
In short: (§4)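 Tg(fli1:EGFP) zebrafish: 20 dechorionated 24 hpf embryos per group in 1 mL embryo water with compound (1, 5, 10, 25, 50, 75, 100, 150, 200 μM), 28.5 °C for 48 h. Embryos anaesthetised in 0.016% tricaine; ISVs imaged by fluorescence microscopy at 72 hpf and scored for vessel defects and overall morphology. SU5416 positive control.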

[19] = species on record: Danio rerio; test: Antiangiogenic activity in 48 hrs post fertilized zebra fish embryo harboring fli1:EGFP assessed as inhibition of intersegmental vessel formation at 50 uM by fluorescence microscopic analysis; format: functional; in short: as §4
[20] = tested on: HUVEC; test: Antiangiogenic activity in HUVEC assessed as inhibition of capillary-like tube formation at 50 uM after 12 hrs by matrigel-based microscopic analysis; format: functional; conditions: Homo sapiens
In short: (§5)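 Growth-factor-reduced Matrigel solidified 120 min at 37 °C; 2×10⁴ HUVECs/well in EGM-2 with compound or 2 μM SU5416, 12 h. Networks imaged at 100× and tube length quantified in four random fields; mean ± SEM, n=3.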

[21] = species on record: Danio rerio; test: Antiangiogenic activity in 48 hrs post fertilized zebra fish embryo harboring fli1:EGFP assessed as inhibition of intersegmental vessel formation by fluorescence microscopic analysis; format: functional, organism-based; in short: as §4
[22] = species on record: Danio rerio; test: Antiangiogenic activity in 48 hrs post fertilized zebra fish embryo harboring fli1:EGFP assessed as inhibition of dorsal long axis blood vessel formation at 50 uM by fluorescence microscopic analysis; format: functional; in short: as §4
[23] = Toxicity index, ratio of MTC for 24 to 72 hrs post fertilized zebra fish embryo harboring fli1:EGFP to MEC for antiangiogenic activity in 24 to 72 hrs post fertilized zebra fish embryo harboring fli1:EGFP; format: organism-based, Danio rerio; conditions: fli1:EGFP transgenic, zebrafish, in vivo; in short: as §2
[24] = tested on: A549; test: Induction of apoptosis in human A549 cells assessed as live cells at 4 uM after 48 hrs by Annexin-V-FITC/propidium iodide staining based flow cytometry (reference value: 75.2%); format: functional; in short: as §1
[25] = tested on: HUVEC; test: Antiangiogenic activity in HUVEC assessed as inhibition of capillary-like tube formation at 25 uM after 12 hrs by matrigel-based microscopic analysis; format: functional; conditions: Homo sapiens; in short: as §5
[26] = tested on: HUVEC; test: Antiangiogenic activity in HUVEC assessed as inhibition of capillary-like tube formation at 100 uM after 12 hrs by matrigel-based microscopic analysis; format: functional; conditions: Homo sapiens; in short: as §5
[27] = species on record: Danio rerio; test: Toxicity in 48 hrs post fertilized zebra fish embryo harboring fli1:EGFP assessed as morphological changes at 5 to 50 uM; format: organism-based; conditions: zebrafish, in vivo; in short: as §4
[28] = tested on: A549; test: Induction of apoptosis in human A549 cells assessed as late apoptotic cells at 4 uM after 48 hrs by Annexin-V-FITC/propidium iodide staining based flow cytometry (reference value: 4.05%); format: functional; in short: as §1
[29] = tested on: HUVEC; test: Antiangiogenic activity in HUVEC assessed as inhibition of capillary-like tube formation after 12 hrs by matrigel-based microscopic analysis; format: functional, cell-based; conditions: Homo sapiens; in short: as §5
[30] = species on record: Danio rerio; test: Antiangiogenic activity in 24 to 72 hrs post fertilized zebra fish embryo harboring fli1:EGFP after 48 hrs by fluorescence microscopic analysis; format: functional; in short: as §4

`O=C(COc1c(OCc2ccccc2)cc2oc(-c3ccccc3)cc(=O)c2c1O)N1CCNCC1` showed an Activity [1] of 23%, an Activity [2] of 36.2% and an LC100 [3] of 100 µM. For the same compound, the MTC [3] was 25 µM, the pIC50 [4] was 5.33 and the Activity [5] was 10.2%. The Activity [6] was 62.1%, the Activity [7] was 36.3% and the Activity [8] was “<=50%”. For the same compound, the Activity [9] was 7.92%, the pIC50 ([10]; Homo sapiens, HUVEC) was 4.24 and the “inhibition (INH)” value ([10]; human, huvec) was “Dose-dependent effect”. For the same compound, the Activity [11] was 22.5%, the pIC50 [12] was 4.72 and the Activity [13] was 5.4%. The Activity [14] was “Active”, the selectivity ratio [15] was 20 and the Activity [16] was 32.9%. For the same compound, the Activity [17] was 2.15%, the Activity [18] was “inactive” and the “inhibition (INH)” value [19] was 100%. The inhibition at 50 µM [20] was 54.2%, the inhibition [21] was “Dose-dependent effect” and the “inhibition (INH)” value [22] was 100%. For the same compound, the selectivity ratio [23] was 5, the Activity [24] was 22.4% and the inhibition at 25 µM [25] was 24.9%. The inhibition at 100 µM [26] was 72.6%, the Activity [27] was “Non-Toxic” and the Activity [28] was 36%. For the same compound, the inhibition [29] was “Dose-dependent effect” and the MEC [30] was 5 µM.
